Molecules are shown by their SMILES. Activity calls are given as the source filed them.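 The calls were made as follows, unless noted: active = viability at or below 10% of carrier control in both of two separate runs; inconclusive = viability at or below 10% in only one of the two runs; inactive = the rest.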

The nature of test [1]: reduced viability of SK-BR-3 breast cancer cells – cell-based, 24 h, human, pilot screen (AID 572).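 Also: compound exposure lasted between 18 and 24 h rather than exactly 24 h; 100% = carrier-treated control wells.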 Conditions: SK-BR-3 viability, CellTiter-Glo luminescence, at 10 µM, stronger effect = lower value.
Test [2] is described as follows: HUVEC growth inhibition – cell-based, human, primary screen (AID 575;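 active = viability at or below 30% in both replicate assays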;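 also: 100% = median of untreated cell wells with 0.1% DMSO on each plate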). The settings on record: HUVEC proliferation, CellTiter-Glo luminescence, 72 h; at 10 µM; stronger effect = lower value. In short, it runs like this: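 Test system: primary human umbilical vein endothelial cells; medium: endothelial basal medium with 2% FBS plus growth supplements; dosing: 10 µM compound only; times: 72 h treatment at 37 °C; signal: CTG luminescence; read-out: % viability relative to median vehicle-well signal on each plate; control set: vehicle and MePR control wells; plate: 384-well, collagen-coated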

Test [3] in a line: H69AR cell proliferation blockers – human, duplicate replicates, primary screen (AID 580;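 active = viability at or under a set limit in both replicates, limit being median viability minus 3 SD, cut at about 48% in these data, passing the limit was not always enough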;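 also: 100% = mean luminescence of untreated wells and 0% = no signal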). The settings on record: H69AR lung tumor cells viability, ATP luminescence, 72 h; at 10 µM; stronger effect = lower value.
Test [4] is described as follows: MRP1 drug-resistance reversers in H69AR cells – cell-based, doxorubicin co-treatment, pilot screen (AID 601;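 active = viability loss from added drug above about 55%, and viability with drug at most 40%, in both replicates, limit read from the data, passing the limit was not always enough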). Conditions: CellTiter-Glo, 72 h, at 10 µM; for differential viability (reversal): stronger effect = higher value. In general terms: In ATP-based viability assays light output follows the ATP content of the culture.
The nature of test [5]: yeast transport mutant growth inhibition pilot in 384-well plates, post-Golgi transport modulator project (AID 636; in the data active = inhibition above about 31%). The settings on record: absorbance 615 nm, about 18 h, stronger effect = higher value.
A short description of test [6]: growth suppression of yeast trafficking mutant, preliminary HTS, modulators of trafficking downstream of Golgi apparatus project, 1536-format plate, OD 615 nm (AID 637; in the data active = inhibition above about 30%). The settings on record: yeast transport mutant growth, absorbance 615 nm, 18 h; stronger effect = higher value.
The mark [7] stands for this setting: H69AR cells + 2 uM doxorubicin, measured here: viability with 2 uM doxorubicin, stronger effect = lower value.
Where [8] appears, read: H69AR cells, compound alone cytotoxicity.

What is called viability is a read-out of living cells in per cent, often relative to untreated cells. By inhibition is commonly meant the change of the read-out against control, counted positive when it falls. As to `O=C(O)CSC1CC(=O)N(c2ccc(Cl)c(Cl)c2)C1=O` (configuration not stated), the viability in test [1] is 104% (inactive); in test [2], 109% (inactive); in test [3], 98.8% (inactive); in test [4] (setting [7]) it was 91.1%; in test [4] (setting [8]), 98.8%. In test [4] (H69AR cells + 2 uM doxorubicin), the differential viability (reversal) was 7.75% (inactive). In addition, the inhibition in test [5] was -8.38% (inactive); in test [6], 0.36% (inactive).

`O=C(Nc1cccc(OCC(=O)N2CCOCC2)c1)C1CCCCC1`: the viability is 109% (inactive) in test [1]; 90% (inactive) in test [2]; 112% (inactive) in test [3]; 112% in test [4] (setting [7]); 112% in test [4] (setting [8]). Besides, the differential viability (reversal) in test [4] (H69AR cells + 2 uM doxorubicin) was -0.43% (inactive). In addition, the inhibition in test [5] was -4.66% (inactive); in test [6], 0% (inactive).

Take `O=C(C1CCCN(S(=O)(=O)c2cccc3nonc23)C1)N1CCC(Cc2ccccc2)CC1` (configuration not stated): the viability in test [1] is 103% (inactive); in test [2], 34.9% (inactive); in test [3], 71.3% (inactive); in test [4] (setting [7]) it was 55.2%; in test [4] (setting [8]) it was 71.3%. Besides, in test [4] (H69AR cells + 2 uM doxorubicin), the differential viability (reversal) is 16% (inactive). In addition, the figures for the inhibition in test [5] and in test [6] were -4.21% (inactive) and -7.17% (inactive), respectively.

Consider `O=C(NO)c1ccccc1O`, for which the viability in test [1] is 109% (inactive); in test [2] it was 86.7% (inactive); in test [3], 105% (inactive); in test [4] (setting [7]) it was 81.8%; in test [4] (setting [8]) it was 105%. Moreover, the differential viability (reversal) in test [4] (H69AR cells + 2 uM doxorubicin) was 23.1% (inactive). The inhibition was -1.95% (inactive) in test [5] and 6.83% (inactive) in test [6].

For `CN1C(=O)c2oc3ccccc3c(=O)c2C1c1ccccn1` (configuration not stated), the viability was 105% (inactive) in test [1]; 87% (inactive) in test [2]; 106% (inactive) in test [3]; 94.8% in test [4] (setting [7]); 106% in test [4] (setting [8]). Further, the differential viability (reversal) in test [4] (H69AR cells + 2 uM doxorubicin) is 11% (inactive). The figures for the inhibition in test [5] and in test [6] were -6.58% (inactive) and -1.09% (inactive), respectively.

As for `CN1C(=O)c2c(sc3c2CCCC3)NC1c1ccccc1O` (configuration not stated), the viability in test [1] is 72% (inactive); in test [2], 68.7% (inactive); in test [3], 93.2% (inactive); in test [4] (setting [7]), 95.2%; in test [4] (setting [8]), 93.2%. Further, the differential viability (reversal) in test [4] (H69AR cells + 2 uM doxorubicin) was -2.01% (inactive). Further, the inhibition in test [5] is -3.97% (inactive); in test [6], -0.81% (inactive).

Take `COc1ccc(N2C(=O)C(Cl)=C(N3CCCC3)C2=O)cc1`: the viability in test [1] is 97% (inactive); in test [2], 86.1% (inactive); in test [3], 94.7% (inactive); in test [4] (setting [7]), 84.8%; in test [4] (setting [8]), 94.7%. The differential viability (reversal) in test [4] (H69AR cells + 2 uM doxorubicin) was 9.9% (inactive). The inhibition in test [5] is -6.08% (inactive); in test [6] it was -6.18% (inactive).

With `Cc1[nH]nc(-c2ccc(O)c(C)c2O)c1-c1cnn(-c2ccccc2)c1`, the viability in test [1] is 93% (inactive); in test [2] it was 85.4% (inactive); in test [3], 94.2% (inactive); in test [4] (setting [7]) it was 82.1%; in test [4] (setting [8]), 94.2%. For the same molecule, in test [4] (H69AR cells + 2 uM doxorubicin), the differential viability (reversal) was 12% (inactive). Further, the results for the inhibition in test [5] and in test [6] were -4.52% (inactive) and -3.27% (inactive), respectively.

For the molecule `COc1ccc(-c2ccc(-c3noc(-c4ccccc4)n3)c(OC)n2)cc1`, the viability in test [1] was 103% (inactive); in test [2], 68.3% (inactive); in test [3], 88% (inactive); in test [4] (setting [7]), 84.7%; in test [4] (setting [8]), 88%. In addition, the differential viability (reversal) in test [4] (H69AR cells + 2 uM doxorubicin) was 3.25% (inactive). Also, the inhibition in test [5] was -8.51% (inactive); in test [6] it was -10.2% (inactive).

Turning to `O=C(CSc1ncn[nH]1)NC1CC2CCC1C2` (configuration not stated), the viability was 94% (inactive) in test [1]; 103% (inactive) in test [2]; 98% (inactive) in test [3]; 120% in test [4] (setting [7]); 98% in test [4] (setting [8]). Moreover, the differential viability (reversal) in test [4] (H69AR cells + 2 uM doxorubicin) is -22.4% (inactive). Moreover, the inhibition in test [5] is -5.34% (inactive); in test [6], -1.82% (inactive).

As for `COC(=O)CCn1nnc(-c2ccc(C)cc2)n1`, the viability was 90% (inactive) in test [1]; 109% (inactive) in test [2]; 94.1% (inactive) in test [3]; 90.4% in test [4] (setting [7]); 94.1% in test [4] (setting [8]). Further, the differential viability (reversal) in test [4] (H69AR cells + 2 uM doxorubicin) was 3.69% (inactive). The inhibition is -6% (inactive) in test [5] and -2.91% (inactive) in test [6].

Regarding `c1ccc2oc(SCc3cn4ccccc4n3)nc2c1`, the viability in test [1] was 91% (inactive); in test [2], 93.3% (inactive); in test [3], 95% (inactive); in test [4] (setting [7]) it was 85.6%; in test [4] (setting [8]), 95%. The differential viability (reversal) in test [4] (H69AR cells + 2 uM doxorubicin) is 9.37% (inactive). Further, the inhibition in test [5] is -1.43% (inactive); in test [6], -1.48% (inactive).

For the molecule `O=S1(=O)CCC(N=Cc2cc(Br)ccc2O)C1` (configuration not stated), the viability was 94% (inactive) in test [1]; 68.9% (inactive) in test [2]; 78.1% (inactive) in test [3]; 92.4% in test [4] (setting [7]); 78.1% in test [4] (setting [8]). Further, the differential viability (reversal) in test [4] (H69AR cells + 2 uM doxorubicin) was -14.3% (inactive). In addition, the values for the inhibition in test [5] and in test [6] were -5.62% (inactive) and 2.26% (inactive), respectively.

`O=C(NCc1ccccc1)c1cc(-c2ccco2)on1`: the viability was 111% (inactive) in test [1]; 100% (inactive) in test [2]; 94% (inactive) in test [3]; 77.3% in test [4] (setting [7]); 94% in test [4] (setting [8]). For the same molecule, the differential viability (reversal) in test [4] (H69AR cells + 2 uM doxorubicin) is 16.6% (inactive). In addition, the inhibition in test [5] was -0.13% (inactive); in test [6], 4.59% (inactive).

In the case of `CCC(=O)Nc1cc(Cl)ccc1N1CCN(C(=O)CC)CC1`, the viability was 70% (inactive) in test [1]; 92.6% (inactive) in test [2]; 88.5% (inactive) in test [3]; 85% in test [4] (setting [7]); 88.5% in test [4] (setting [8]). Also, the differential viability (reversal) in test [4] (H69AR cells + 2 uM doxorubicin) is 3.43% (inactive). Further, the inhibition is -4.66% (inactive) in test [5] and 0.73% (inactive) in test [6].

For `Clc1ccc(-n2nnnc2Sc2ncnc3sccc23)cc1`, the viability was 123% (inactive) in test [1]; 5.51% (active) in test [2]; 1.29% (active) in test [3]; 1.56% in test [4] (setting [7]); 1.29% in test [4] (setting [8]). Further, in test [4] (H69AR cells + 2 uM doxorubicin), the differential viability (reversal) is -0.27% (inactive). For the same molecule, the inhibition in test [5] was 20.6% (inactive); in test [6], 65.5% (active).

For `Cc1onc(-c2ccccc2)c1C(=O)NCCN1CCOCC1`, the viability in test [1] was 94% (inactive); in test [2], 102% (inactive); in test [3] it was 98% (inactive); in test [4] (setting [7]), 87.9%; in test [4] (setting [8]), 98%. In addition, the differential viability (reversal) in test [4] (H69AR cells + 2 uM doxorubicin) is 10.1% (inactive). Moreover, the figures for the inhibition in test [5] and in test [6] were -4.93% (inactive) and -4% (inactive), respectively.

Consider `O=C(CSc1nc(-c2ccco2)cc(C(F)(F)F)n1)N1CCCc2ccccc21`, for which the viability was 109% (inactive) in test [1]; 72.5% (inactive) in test [2]; 84% (inactive) in test [3]; 81.9% in test [4] (setting [7]); 84% in test [4] (setting [8]). Moreover, in test [4] (H69AR cells + 2 uM doxorubicin), the differential viability (reversal) was 2.16% (inactive). The inhibition is -1.05% (inactive) in test [5] and -0.16% (inactive) in test [6].

On to `COc1cccc(NC(=O)CC2SC(=Nc3ccccc3)NC2=O)c1` (configuration not stated), for which the viability in test [1] was 70% (inactive); in test [2] it was 106% (inactive); in test [3] it was 92% (inactive); in test [4] (setting [7]), 98.9%; in test [4] (setting [8]) it was 92%. Besides, in test [4] (H69AR cells + 2 uM doxorubicin), the differential viability (reversal) is -6.89% (inactive). Further, the inhibition in test [5] was -6.35% (inactive); in test [6], -1.27% (inactive).

Values taken from PubChem BioAssay.
